Values after ≈ are worked out from the molar mass of the structure shown.
tested on: BXPC-3; experiment: Growth inhibition of human BXPC3 cells after 48 hrs by SRB assay; format: functional; details: BXPC-3, 48 h
Method in brief: (§1)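 Cells seeded in 5% fetal bovine serum/RPMI1640 and incubated 24 h before serial compound dilutions were added. After 48 h exposure, cells were fixed with trichloroacetic acid and stained with sulforhodamine B (NCI standard SRB protocol), and optical density was read. GI50, the concentration causing 50% reduction in net protein increase, was calculated from the optical density data; values reported in µg/mL.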

Compound | GI50
CN1C(=O)C(=O)c2cc3c(c4c2c1cc1ccccc14)OCO3 [CEPHARADIONE A] | > 10 µg/mL
COc1cc2c3c(cc4ccccc4c3c1OC)N(C)C(=O)C2=O [CEPHARADIONE B] | > 10 µg/mL

The next lines start with the values.

GI50 | Compound
1.6 µg/mL (≈ 5.49 µM) | COc1ccc2c3c(cc4ccccc4c13)N(C)C(=O)C2=O
> 10 µg/mL | CCOc1ccc2c3c(cc4ccccc4c13)N(C)C(=O)C2=O
> 10 µg/mL | Cc1cc2c3c(cc4ccccc4c3c1C)N(C)C(=O)C2=O

tested on: MCF7; experiment: Growth inhibition of human MCF7 cells after 48 hrs by SRB assay; format: functional; details: MCF7, 48 h; method in brief: as §1

Compound | GI50
CN1C(=O)C(=O)c2cc3c(c4c2c1cc1ccccc14)OCO3 [CEPHARADIONE A] | 6.3 µg/mL (≈ 20.6 µM)
COc1cc2c3c(cc4ccccc4c3c1OC)N(C)C(=O)C2=O [CEPHARADIONE B] | > 10 µg/mL

Other lines, results leading:

GI50 | Compound
0.66 µg/mL (≈ 2.27 µM) | COc1ccc2c3c(cc4ccccc4c13)N(C)C(=O)C2=O
> 10 µg/mL | CCOc1ccc2c3c(cc4ccccc4c13)N(C)C(=O)C2=O
8.4 µg/mL (≈ 29 µM) | Cc1cc2c3c(cc4ccccc4c3c1C)N(C)C(=O)C2=O

tested on: SF-268; experiment: Growth inhibition of human SF268 cells after 48 hrs by SRB assay; format: functional; details: SF-268, 48 h; method in brief: as §1

Compound | GI50
COc1ccc2c3c(cc4ccccc4c13)N(C)C(=O)C2=O | 0.42 µg/mL (≈ 1.44 µM)
CCOc1ccc2c3c(cc4ccccc4c13)N(C)C(=O)C2=O | > 10 µg/mL
Cc1cc2c3c(cc4ccccc4c3c1C)N(C)C(=O)C2=O | 0.7 µg/mL (≈ 2.42 µM)
CN1C(=O)C(=O)c2cc3c(c4c2c1cc1ccccc14)OCO3 [CEPHARADIONE A] | 2.9 µg/mL (≈ 9.5 µM)
COc1cc2c3c(cc4ccccc4c3c1OC)N(C)C(=O)C2=O [CEPHARADIONE B] | 22.8 µg/mL (≈ 71 µM)

tested on: NCI-H460; experiment: Growth inhibition of human NCI-H460 cells after 48 hrs by SRB assay; format: functional; details: NCI-H460, 48 h; method in brief: as §1

Compound | GI50
CN1C(=O)C(=O)c2cc3c(c4c2c1cc1ccccc14)OCO3 [CEPHARADIONE A] | 2.5 µg/mL (≈ 8.19 µM)
COc1cc2c3c(cc4ccccc4c3c1OC)N(C)C(=O)C2=O [CEPHARADIONE B] | > 10 µg/mL

Continued, values first:

GI50 | Compound
0.46 µg/mL (≈ 1.58 µM) | COc1ccc2c3c(cc4ccccc4c13)N(C)C(=O)C2=O
> 10 µg/mL | CCOc1ccc2c3c(cc4ccccc4c13)N(C)C(=O)C2=O
2.3 µg/mL (≈ 7.95 µM) | Cc1cc2c3c(cc4ccccc4c3c1C)N(C)C(=O)C2=O

tested on: KM-20L2; experiment: Growth inhibition of human KM20L2 cells after 48 hrs by SRB assay; format: functional; details: KM-20L2, 48 h; method in brief: as §1

Compound | GI50
COc1ccc2c3c(cc4ccccc4c13)N(C)C(=O)C2=O | 0.82 µg/mL (≈ 2.81 µM)
CCOc1ccc2c3c(cc4ccccc4c13)N(C)C(=O)C2=O | > 10 µg/mL
Cc1cc2c3c(cc4ccccc4c3c1C)N(C)C(=O)C2=O | 4.2 µg/mL (≈ 14.5 µM)
CN1C(=O)C(=O)c2cc3c(c4c2c1cc1ccccc14)OCO3 [CEPHARADIONE A] | 17.3 µg/mL (≈ 56.7 µM)
COc1cc2c3c(cc4ccccc4c3c1OC)N(C)C(=O)C2=O [CEPHARADIONE B] | > 10 µg/mL

tested on: DU-145; experiment: Growth inhibition of human DU145 cells after 48 hrs by SRB assay; format: functional; details: DU-145, 48 h; method in brief: as §1

Compound | GI50
CN1C(=O)C(=O)c2cc3c(c4c2c1cc1ccccc14)OCO3 [CEPHARADIONE A] | 4.3 µg/mL (≈ 14.1 µM)
COc1cc2c3c(cc4ccccc4c3c1OC)N(C)C(=O)C2=O [CEPHARADIONE B] | 36.1 µg/mL (≈ 112 µM)

Other lines, results leading:

GI50 | Compound
1.3 µg/mL (≈ 4.46 µM) | COc1ccc2c3c(cc4ccccc4c13)N(C)C(=O)C2=O
> 10 µg/mL | CCOc1ccc2c3c(cc4ccccc4c13)N(C)C(=O)C2=O
> 10 µg/mL | Cc1cc2c3c(cc4ccccc4c3c1C)N(C)C(=O)C2=O

— ChEMBL document CHEMBL1149665, “Synthesis and biological evaluation of cepharadiones A and B and related dioxoaporphines” (2007)
